Screens from PubChem BioAssay.
Shown are actives, neighbours in structure and some others; about 1.9% of the full set was active somewhere.
core dimer inh – inhibitors of HCV core protein dimerization, primary screen, biochemical, TR-FRET, high-throughput; TR-FRET GST/Flag-core106 dimerization, 1536-well; inhibition, % at 5 µM; hit rate 0.33% among 300,000; AID 1899, 2009;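 active = inhibition above the mean of all tested compounds plus 3 SD, set per screening campaign, cut at about 45% in these data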
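System: GST/Flag-tagged HCV core106 proteins. Incubation: compound-protein-antibody incubation 4 h at 22.5 °C. Technique: HTRF with 340 nm excitation, 617/671 nm emission. Medium: KF-containing HEPES buffer, pH 7.45, DTT, CHAPS, BSA. Read-out: inhibition (%) from 671 over 617 nm ratio. Also added: Eu(K)-anti-GST 90 ng/mL plus XL665-anti-Flag 1 µg/mL.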
EBNA-1 inh – EBNA-1 DNA-binding inhibitors, primary screen, biochemical, fluorescence polarization; hit rate 0.34% among 300,000; inhibition, % at 14.8 µM; in the data active = inhibition above about 28%
PP1 inh – PP1-alpha phosphatase inhibitors, primary screen, counter-screen for PP5 inhibitor project, biochemical, fluorescence, OMFP substrate, single point; Serine/threonine-protein phosphatase PP1-alpha catalytic subunit (Homo sapiens), P62136; purified PP1alpha; inhibition, % at 6.7 µM; hit rate 0.9% among 320,000;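 active = inhibition above the mean inhibition of all tested compounds plus 3 SD, computed separately for each screening campaign, cut at about 15% in these data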
ZTA DNA inh – counter-screen for EBNA-1 inhibitors: inhibitors of Epstein-Barr virus ZTA | P03206 | ZTA-DNA binding, fluorescence polarization | inhibition, % at 11 µM | hit rate 0.15% among 320,000 | AID 2234; in the data active = inhibition above about 33%
Target sequence (P03206 whole entry, looked up): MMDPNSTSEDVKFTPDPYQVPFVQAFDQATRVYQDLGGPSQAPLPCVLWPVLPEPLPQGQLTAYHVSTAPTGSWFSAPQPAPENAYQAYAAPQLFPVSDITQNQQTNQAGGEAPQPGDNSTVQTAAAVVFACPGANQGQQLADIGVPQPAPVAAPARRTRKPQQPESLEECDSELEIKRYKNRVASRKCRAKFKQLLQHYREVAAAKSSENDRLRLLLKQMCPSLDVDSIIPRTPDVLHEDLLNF
NS3 helicase inh – inhibitors of HCV NS3 helicase, primary screen, biochemical, Cy5 molecular beacon fluorescence. Hepatitis C virus NS3 helicase. NS3 helicase DNA unwinding. inhibition, % at 10.9 µM. hit rate 0.56% among 290,000. AID 1800, 2009;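 active = inhibition above the mean of all tested compounds plus 3 SD, set per campaign, cut at about 35% in these data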;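 also: 0% = DMSO wells and 100% = thioflavine S control wells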
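System: HCV NS3 helicase fragment; control set: DMSO and thioflavine S; technique: Cy5 fluorescence at 0 and 60 min, beacon hairpin quenching; reagent: beacon DNA duplex substrate plus ATP; replicates: singlicate; schedule: 1 h reaction at 25 °C, ATP-initiated; medium: MOPS buffer pH 6.5 with MgCl2, DTT, Tween20, BSA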
NS3 hel confirm – HCV NS3 helicase inhibitors, retest, confirmation, biochemical, Cy5 molecular beacon fluorescence, triplicate. shares compounds with NS3 helicase inh. NS3 helicase DNA unwinding. inhibition, % at 10.9 µM. hit rate 31% among 1,600. AID 1943, 2009;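 active = inhibition above the mean of all tested compounds plus 3 SD, cutoff set per campaign, cut at about 36% in these data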
FID counter trip – compounds displacing fluorescent DNA intercalator, artefact control for HCV NS3 helicase inhibitor project, biochemical, FID fluorescence, triplicate. shares compounds with NS3 helicase inh. DNA fluorescent intercalator displacement. inhibition, % at 7.9 µM. hit rate 4% among 1,600; in the data active = inhibition above about 37%;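 also: 0% = vehicle and 100% = reference compound; higher means more displacement of ethidium bromide from the DNA hairpin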
The depositor's hits bear a star; / = not tested or not shown.

SMILES	core dimer inh	EBNA-1 inh	PP1 inh	ZTA DNA inh	NS3 helicase inh	NS3 hel confirm	FID counter trip
CC(C)C[C@H](NC(=O)c1nc[nH]c1C(=O)N[C@@H](CC(C)C)C(=O)OC(C)(C)C)C(=O)OCc1ccccc1	-5.1	-1.7	6.3	-3.4	-20.5	/	/
S=c1[nH]nc(COc2ccc(Cl)cc2)n1Cc1ccco1	-1.5	-6.5	-11.3	-17.5	36.4*	3.3	-24.3
CC(C)Cn1c(/C=C/c2ccco2)nc2ccccc21	47.1*	11.4	3.5	0.6	55.4*	-14.1	-1.3
CC(=O)c1cccc(Nc2nc(-c3cccnc3)cs2)c1	/	/	/	/	44.0*	6.2	-10.5
C=CCN1C(=O)N/C(=C/c2ccc(C)o2)C1=O	-11.8	-9.3	-1.2	-6.2	9.1	/	/
CNC(=O)NC(=O)COc1ccc2oc3c(c2c1)CCCC3	2.2	-6.7	0.3	1.9	10.3	/	/
O=c1ccc2[n+]([O-])c3ccc(O)cc3oc-2c1	/	/	/	/	36.8*	-0.5	-40.5
O=C1OCC(c2ccccc2)=C1c1ccccc1	-4.4	1.3	1.6	-2.6	-1.2	/	/
N#Cc1c(-c2ccccc2)cc(-c2cccs2)nc1SCC(=O)O	-12.5	-0.7	7.8	-3.8	39.1*	67.7*	-12.2
COc1cc(C(=O)Nc2nc(C)cc(C)n2)cc(OC)c1OC	-5.1	4.9	-1.8	2.0	-0.4	/	/
CC(=O)c1ccc(NC(=O)C(C)Sc2nnc3ccccn23)cc1 (stereo not given)	/	/	-2.3	-15.5	/	/	/
O=C(NCCCn1ccnc1)/C(=C\c1ccccc1Cl)NC(=O)c1ccccc1	-0.3	-4.3	-3.1	-13.2	-10.7	/	/
CC(OC(=O)c1ccc(Cl)c(S(=O)(=O)N2CCCC2)c1)C(=O)NC1CCCCC1C (stereo not given)	-20.3	-11.6	-3.6	-10.8	37.3*	-13.7	-16.1
CC(C)CCn1cnc2c(oc3nc4c(cc32)CCCC4)c1=O	2.2	-6.9	-4.9	-16.4	0.4	/	/
O=C1C=C(c2cc(F)ccc2F)C[C@@H](c2ccc(F)cc2)C1	/	/	0.5	3.1	/	/	/
COCCN(C(=O)CNC(=O)c1ccco1)C(C(=O)NC1CCCC1)c1ccc(OC)cc1 (stereo not given)	-15.5	-3.6	5.0	-7.4	43.9*	-4.5	5.7
COc1ccc(/C=N\NC(=O)c2ccccc2)cc1COc1ccc(F)cc1	2.3	-7.2	-10.4	-16.2	46.1*	-11.9	-35.0
COc1ccc(/C=C\c2onc(C)c2S(=O)(=O)N2CCC(C(=O)NCc3ccco3)CC2)cc1	-5.9	0.6	-2.6	-28.6	49.9*	-0.5	-17.6
CCN1C/C(=C/c2ccc(N3CCOCC3)cc2)C(=O)/C(=C/c2ccc(N3CCOCC3)cc2)C1	5.7	4.7	-1.7	8.8	51.3*	-5.8	12.9
COc1ccc(NC(=O)c2ccc(NC3=NC4CS(=O)(=O)CC4S3)cc2)cc1 (stereo not given)	-0.9	10.0	-1.6	-0.5	47.3*	-4.1	11.4
CC(C)c1cc(=O)n2[nH]c(SCc3ccc(Cl)cc3)nc2n1	-14.0	3.4	4.6	-15.2	44.8*	-5.5	-24.4
Cc1cc(N=Nc2ccccc2C(=O)O)c(C)c(C)c1O	-0.2	8.1	9.9	-1.1	48.6*	66.3*	1.7
C#CCSC1=C(C#N)C(c2cccs2)C(C(=O)OCC)=C(C)N1 (stereo not given)	30.8	-4.4	3.8	-1.9	45.6*	-5.6	-5.6
CCCCC(=O)Nc1ccc(C(=O)NNC(=O)CCCOc2ccc(Cl)cc2Cl)cc1	24.0	3.8	5.3	8.3	6.8	/	/
Nc1nc(N)c(N=Nc2ccc(S(N)(=O)=O)cc2)c(=O)[nH]1	-17.7	-2.4	-1.8	-3.3	-7.2	/	/
Cc1cc(Nc2ccccc2)nc(NCc2ccccc2)n1	-8.3	1.0	8.9	2.1	-89.2	/	/
Cc1occc1-c1nnc(SCC(=O)N2CCCc3ccccc32)n1Cc1ccco1	/	/	/	/	45.2*	-6.6	-15.4
